DNMT1 inh = blocks human DNA methyltransferase DNMT1 | inhibition (reported as % activation of signal), % at 10 µM | 360,000 tested, 0.83% active | P26358 | AID 588458 | DNMT1 molecular beacon, Hinp1I cleavage, fluorescence; in the data active = inhibition above about 50%
Target sequence (P26358 504-1616 limits assumed): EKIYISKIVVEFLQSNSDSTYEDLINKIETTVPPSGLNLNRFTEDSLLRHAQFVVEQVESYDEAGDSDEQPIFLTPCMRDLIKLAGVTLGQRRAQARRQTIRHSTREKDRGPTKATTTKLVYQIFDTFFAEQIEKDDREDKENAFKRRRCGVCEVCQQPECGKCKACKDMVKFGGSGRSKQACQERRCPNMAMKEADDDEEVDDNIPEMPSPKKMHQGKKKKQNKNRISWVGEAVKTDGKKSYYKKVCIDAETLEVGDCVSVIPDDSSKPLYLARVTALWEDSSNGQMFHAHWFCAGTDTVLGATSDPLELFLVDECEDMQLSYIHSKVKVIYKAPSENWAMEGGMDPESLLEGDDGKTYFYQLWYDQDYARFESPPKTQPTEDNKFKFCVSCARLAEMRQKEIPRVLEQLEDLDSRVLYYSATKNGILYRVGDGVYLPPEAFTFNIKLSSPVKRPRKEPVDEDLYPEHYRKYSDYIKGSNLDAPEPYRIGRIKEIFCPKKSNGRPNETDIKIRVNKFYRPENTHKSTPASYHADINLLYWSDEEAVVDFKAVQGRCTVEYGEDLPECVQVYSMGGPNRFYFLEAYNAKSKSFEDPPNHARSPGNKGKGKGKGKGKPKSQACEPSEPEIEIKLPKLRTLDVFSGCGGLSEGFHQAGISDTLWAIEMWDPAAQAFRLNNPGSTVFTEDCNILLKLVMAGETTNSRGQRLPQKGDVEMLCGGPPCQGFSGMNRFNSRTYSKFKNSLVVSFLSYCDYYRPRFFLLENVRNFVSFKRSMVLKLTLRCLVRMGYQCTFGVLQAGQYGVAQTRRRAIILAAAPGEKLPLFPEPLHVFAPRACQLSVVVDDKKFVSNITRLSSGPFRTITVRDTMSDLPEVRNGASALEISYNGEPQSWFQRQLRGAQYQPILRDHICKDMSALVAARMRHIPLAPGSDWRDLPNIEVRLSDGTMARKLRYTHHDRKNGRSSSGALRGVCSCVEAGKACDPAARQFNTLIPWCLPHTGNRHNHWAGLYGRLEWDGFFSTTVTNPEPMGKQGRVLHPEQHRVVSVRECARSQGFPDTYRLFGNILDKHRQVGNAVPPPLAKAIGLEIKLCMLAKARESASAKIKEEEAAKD
LMPTP inh = LMPTP (human) inhibition. P24666. recombinant LMPTP-A, OMFP fluorogenic substrate, fluorescence intensity. inhibition, % at 20 µM. 360,000 tested, 0.22% active. AID 651560;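 active = compounds that cut the enzyme signal by at least half of the control window in the single-dose screen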
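Test system – LMPTP-A phosphatase enzyme · Quantity – 0.625 nM LMPTP-A final · Reagent – OMFP substrate, 400 µM final · Dosing – one test concentration per compound, 20 µM, with 3% DMSO overall · Timing – 50 min enzyme reaction at room temperature, protected from light · Detection – fluorescence intensity · Controls – substrate-only low control, DMSO enzyme-plus-substrate high control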
STEP inh = inhibitors of human striatal-enriched phosphatase STEP; P54829; 360,000 tested, 0.25% active; AID 588621; inhibition, % at 20 µM; recombinant STEP, OMFP fluorogenic substrate, fluorescence;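 active = inhibition at 20 µM, scaled per plate between control wells, above about 37%, limit read from the data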
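System: STEP (striatal-enriched tyrosine phosphatase) enzyme, cell-free; medium: Bis-Tris pH 6.0 buffer with DTT, detergent; dosing: 20 µM, 1% DMSO; times: reaction 20 min, ambient temperature; detection: fluorescence, 480/540 nm; read-out basis: normalized % inhibition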
SUMO1 PPI mod = alters human SUMO1 binding to SIM partners; SUMO1 binding to a labelled peptide, TR-FRET, 1 h; inhibition, % at 20 µM; 360,000 tested, 0.33% active; AID 602429; in the data active = inhibition above about 37%
Scp1 inh = blocks human Scp-1 phosphatase activity. Q9GZU7. 340,000 tested, 0.88% active. Recombinant Scp1, phosphopeptide, malachite green phosphate absorbance. inhibition, % at 20 µM. AID 493091;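 active = inhibition above about 50% at 20 µM, limit read from the data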
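Test system: SCP-1 phosphatase catalytic domain, residues 76-261; measured by: colorimetric phosphate reagent with accelerator and stabiliser, absorbance at 630 nm; timing: enzyme reaction 45 min at room temperature, colour 5 min, stabilisation 30 min; also added: Phosphorylated 17-residue peptide substrate; compound dosing: one concentration, 20 µM, with 1.0% DMSO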
Beacon interf DR = shows spectral interference in the DNMT1 beacon assay; shares compounds with DNMT1 inh; AID 602382; 200 tested, under 10 active; IC50, µM; molecular beacon fluorescence, spectral interference counter-screen; call rule not given here
DNMT1 inh conf = confirmation of human DNMT1 inhibitors | shares compounds with DNMT1 inh | DNMT1 molecular beacon HinP1I cleavage, fluorescence | inhibition, % at 10 µM | 2,300 tested, 8% active | AID 602385;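 active = average inhibition of at least 30% in the single-concentration confirmation test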
Beacon interf = counter-screen for DNMT1 inhibitors: spectral interference; AID 602387; shares compounds with DNMT1 inh; activation (fluorescence interference), % at 10 µM; 2,300 tested, 1% active; DNMT1 molecular beacon spectral interference counterscreen, fluorescence 485/520;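 active = activation of at least 30% at 10 µM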;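 also: DNMT1 catalytic domain with a HinP1I cleavage step and a FAM/dabcyl DNA beacon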
Large screens that a line does not name were inactive (follow-up assays come after a bar, where shown). Sampled rows, rich in hits. Any-hit rate of the full collection: about 1.7%.

CN(c1ccccc1)c1ccc(/C=C(/CCC(=O)O)c2nc3ccccc3s2)cc1[N+](=O)[O-]	DNMT1 inh 84.7, SUMO1 PPI mod 39.0 | Beacon interf DR inactive | DNMT1 inh conf inactive | Beacon interf inactive
CC(=O)Nc1cc(-c2ccccc2N(C)C)cn2c(-c3ccccc3)cnc12	none (no result: Scp1 inh)
CC1CCCCN1C(=O)COC(=O)C1CCN(S(=O)(=O)c2c(Cl)cccc2Cl)CC1 (configuration not stated)	none
CSc1nc(SCC(=O)NC(c2ccccc2)c2ccccc2)c2c3c(sc2n1)CN(C)CC3	DNMT1 inh 62.8 | DNMT1 inh conf inactive | Beacon interf inactive
c1ccc2c(c1)C1=NCCN1c1ccccc1-2	DNMT1 inh 66 (no result: Scp1 inh) | Beacon interf DR inactive | DNMT1 inh conf 48 | Beacon interf inactive
Cc1ccc(CCCOC(=O)C[N+]2(C)CCOCC2)cc1	none
COc1ccc(C(CNC(=O)COc2ccccc2C#N)N2CCOCC2)cc1 (configuration not stated)	DNMT1 inh 104 | DNMT1 inh conf inactive | Beacon interf inactive
Cc1ccc(CNC(=O)[C@H]2O[C@@H](n3ccc(N)nc3=O)[C@H](O)[C@@H]2O)o1	none (no result: Scp1 inh)
Cc1nn(CCO)c2nc(-c3cccs3)cc(C(F)(F)F)c12	DNMT1 inh 60 | DNMT1 inh conf inactive | Beacon interf inactive
COc1ccc(-c2noc(CCC(=O)N3CCN(c4cccc(OC)c4)CC3)n2)cc1	none
O=C(CN1CCN(C(C(=O)Nc2cc(C(F)(F)F)ccc2Cl)c2ccccc2)CC1)NC1CC1 (configuration not stated)	none
COc1ccc(NC(=O)Nc2c(O)ccc3ccccc23)cc1	none
O=C(Cc1nnc(NC(=O)Nc2ccc(Cl)cc2)s1)NCc1ccccc1	none | DNMT1 inh conf inactive | Beacon interf inactive
CC(C)C(NC(=O)c1ccc2c(c1)OCO2)C(=O)N/N=C/c1cccs1 (configuration not stated)	DNMT1 inh 59.8 | DNMT1 inh conf inactive | Beacon interf inactive
Cc1cccc(NC(=O)c2nc[nH]c2C(=O)NCCCNC(=O)c2[nH]cnc2C(=O)Nc2cccc(C)c2)c1	DNMT1 inh 73 | DNMT1 inh conf inactive | Beacon interf inactive
O=C(COC(=O)c1cc(=O)c2ccccc2o1)NCc1ccc(Cl)cc1	DNMT1 inh 57.4 (no result: Scp1 inh) | DNMT1 inh conf inactive | Beacon interf inactive
CCSC1=N/C(=C\c2ccc(-c3ccccc3[N+](=O)[O-])o2)C(=O)S1	none
COc1cccc(-c2cc(=O)c3cc(NC(=O)c4ccc(Cl)cc4)ccc3[nH]2)c1	DNMT1 inh 65.5 | DNMT1 inh conf inactive | Beacon interf inactive
Cc1cccc(NC(=O)c2nc[nH]c2C(=O)NCCN(CCNC(=O)c2[nH]cnc2C(=O)Nc2cccc(C)c2)CCNC(=O)c2[nH]cnc2C(=O)Nc2cccc(C)c2)c1	none
COc1ccc(Cc2c(-c3ccc(OC)c(OC)c3)nc3ccc(C)cn23)c(C)c1	none (no result: Scp1 inh)
Clc1ccc(OCc2nn3c(-c4ccccc4)nnc3s2)c(Cl)c1	DNMT1 inh 59 | DNMT1 inh conf inactive | Beacon interf inactive
O=C(c1ccc2c(=O)n3c(nc2c1)CCCCC3)N1CCCCC1	none
CCCCCCSc1ccc(-c2nc3ccc(Cl)cn3c2NCCCC)cc1OC	DNMT1 inh 79 | DNMT1 inh conf inactive | Beacon interf inactive
Cc1nc2ccccc2n1CC(=O)NN	DNMT1 inh 74 | DNMT1 inh conf inactive | Beacon interf inactive
O=C(O)c1cccc(N2C(=O)c3cc([N+](=O)[O-])cc4cc([N+](=O)[O-])cc(c34)C2=O)c1	DNMT1 inh 85, Scp1 inh 69 | DNMT1 inh conf inactive | Beacon interf inactive
CCOC(=O)C1CCCN(C(=O)Cc2ccc(OC)c(OC)c2)CC1 (configuration not stated)	none (no result: Scp1 inh)
O=C(NCC1CCCO1)c1cc(-c2ccco2)nc2ccccc12 (configuration not stated)	DNMT1 inh 84 | DNMT1 inh conf inactive | Beacon interf inactive
CC(OC(=O)CCN=C1NS(=O)(=O)c2ccccc21)C(=O)c1ccccc1 (configuration not stated)	DNMT1 inh 72 | DNMT1 inh conf inactive | Beacon interf inactive
COc1ccc(NC(=O)c2cc(C)nc3ccccc23)cc1S(=O)(=O)N1CCOCC1	none
COc1ccc2nc(C)cc(Nc3ccc(N4CCN(C)CC4)cc3)c2c1	DNMT1 inh 70 | Beacon interf DR inactive | DNMT1 inh conf 33 | Beacon interf inactive
CC(C)c1ccc(NC(=O)CN2CCN(C(=O)C3CCCO3)CC2)cc1 (configuration not stated)	none
COCc1nnc(NS(=O)(=O)c2c(C)cc(C)cc2C)s1	none
CC1=C(C#N)C(Nc2cc(C)ccn2)(C(F)(F)F)C(=O)N1 (configuration not stated)	none
COc1ccc(N2CCN(CC(=O)NCc3ccc(Cl)cc3)CC2)cc1	none
O=C(O)C(c1ccccc1)C1CCCCC1O (configuration not stated)	none
Cc1cccc(CC(=O)NCCN2CCCCC2)c1	DNMT1 inh 56.6 | DNMT1 inh conf inactive | Beacon interf inactive
C=CCC[C@@H](Cc1ccc(F)cc1)C(=O)O[C@H](CNC(=O)[C@@H](CC=C)CC(=O)N[C@H](CO)Cc1ccccc1)c1ccccc1	DNMT1 inh 83 | DNMT1 inh conf inactive | Beacon interf inactive
CCC(CO)N=CC1=C(O)CC(C)(C)CC1=O (configuration not stated)	none
N#Cc1ccccc1OCC(=O)Nc1nnc(C2CC2)s1	none
Cc1cc(C)cc(N(CC(=O)NCc2ccc(F)cc2)C(=O)CCC(=O)Nc2ccccn2)c1	none
O=C1c2cccc3cccc(c23)C(=O)N1/N=C/c1ccc(O)cc1O	none
CCOC(=O)c1c(NC(C)=O)sc2c(OCC(O)CN(CC)CC)c(Br)ccc12 (configuration not stated)	DNMT1 inh 75.7 | DNMT1 inh conf inactive | Beacon interf inactive
N#Cc1c(SCC(=O)Nc2nc3ccc(Br)cc3s2)sc2c(O)cc(=O)[nH]c12	DNMT1 inh 80, LMPTP inh 53, Scp1 inh 54 | Beacon interf DR inactive | DNMT1 inh conf inactive | Beacon interf inactive
O=C(O)c1ccc(-c2ccc(/C=C3\NC(=O)N(Cc4ccc(Cl)cc4)C3=O)o2)cc1Cl	DNMT1 inh 88.5, STEP inh 49.1, Scp1 inh 81.2 | Beacon interf DR inactive | DNMT1 inh conf 60.3 | Beacon interf inactive
COc1ccc(/C=N/NC(=O)CCCOc2ccc(Cl)cc2Cl)cc1[N+](=O)[O-]	none

Bioassay records as filed in PubChem BioAssay.
